# Experimental data reported in ChEMBL document CHEMBL1157730, “Diaryl piperidines as CB1 receptor antagonists” (Bioorg Med Chem Lett, 2010).
# Experiments:
# Cannabinoid receptor 1 = Cannabinoid receptor 1 (Homo sapiens, UniProt P21554); assay: Binding affinity to human CB1 receptor
# Cannabinoid receptor 2 [1] = target: T1, Cannabinoid receptor 2 (Homo sapiens, UniProt P34972); assay: Binding affinity to human CB2 receptor
# Cannabinoid receptor 2 [2] = target: T1, Cannabinoid receptor 2; assay: Binding affinity to human CB2 receptor at 1 uM
# [3] = Drug level in DIO mouse brain at 3 mg/kg, po after 24 hrs; assay type: ADME, organism-based; set-up: dose 3 mg/kg, route oral; details: read-out: Drug uptake
# Procedure, shortened: (§1)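 Diet-induced obese mice dosed orally at 3 mg/kg, 1 h before dark onset; total drug concentrations in plasma (ng/mL) and brain (ng/g) measured at the 24-h time point.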
# [4] = Drug level in DIO mouse plasma at 3 mg/kg, po after 24 hrs; assay type: ADME, organism-based; set-up: dose 3 mg/kg, route oral; details: read-out: Drug uptake; procedure, shortened: as §1
# Mus musculus [5] = assay: Reduction of food intake in DIO mouse model at 3 mg/kg, po after 6 hrs relative to control; assay type: functional; set-up: scale not given: the % may be the effect or the level left
# Procedure, shortened: (§2)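 Fed diet-induced obese mice; oral dosing 1 h before dark onset; food intake measured at 2, 4, 6 and 24 h and expressed as percent reduction versus vehicle-treated mice; significance threshold p<0.05.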
# Mus musculus [6] = assay: Reduction of food intake in DIO mouse model at 3 mg/kg, po after 24 hrs relative to control; assay type: functional; set-up: scale not given: the % may be the effect or the level left; procedure, shortened: as §2
# Mus musculus [7] = assay: Reduction of food intake in DIO mouse model at 3 mg/kg, po after 4 hrs relative to control; assay type: functional; set-up: scale not given: the % may be the effect or the level left; procedure, shortened: as §2
# Mus musculus [8] = assay: Reduction of food intake in DIO mouse model at 3 mg/kg, po after 2 hrs relative to control; assay type: functional; set-up: scale not given: the % may be the effect or the level left; procedure, shortened: as §2
# T1 sequence (P34972 whole entry): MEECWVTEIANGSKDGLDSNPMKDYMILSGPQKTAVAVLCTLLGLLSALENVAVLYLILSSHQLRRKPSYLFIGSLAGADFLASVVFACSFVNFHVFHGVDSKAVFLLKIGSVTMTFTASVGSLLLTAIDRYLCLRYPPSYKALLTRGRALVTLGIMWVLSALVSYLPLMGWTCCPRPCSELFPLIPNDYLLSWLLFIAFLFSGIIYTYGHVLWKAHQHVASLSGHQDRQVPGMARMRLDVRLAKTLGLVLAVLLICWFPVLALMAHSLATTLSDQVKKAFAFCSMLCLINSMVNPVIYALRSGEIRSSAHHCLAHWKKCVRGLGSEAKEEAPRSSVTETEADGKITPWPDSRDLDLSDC
# Chain of Cannabinoid receptor 1 (P21554 whole entry): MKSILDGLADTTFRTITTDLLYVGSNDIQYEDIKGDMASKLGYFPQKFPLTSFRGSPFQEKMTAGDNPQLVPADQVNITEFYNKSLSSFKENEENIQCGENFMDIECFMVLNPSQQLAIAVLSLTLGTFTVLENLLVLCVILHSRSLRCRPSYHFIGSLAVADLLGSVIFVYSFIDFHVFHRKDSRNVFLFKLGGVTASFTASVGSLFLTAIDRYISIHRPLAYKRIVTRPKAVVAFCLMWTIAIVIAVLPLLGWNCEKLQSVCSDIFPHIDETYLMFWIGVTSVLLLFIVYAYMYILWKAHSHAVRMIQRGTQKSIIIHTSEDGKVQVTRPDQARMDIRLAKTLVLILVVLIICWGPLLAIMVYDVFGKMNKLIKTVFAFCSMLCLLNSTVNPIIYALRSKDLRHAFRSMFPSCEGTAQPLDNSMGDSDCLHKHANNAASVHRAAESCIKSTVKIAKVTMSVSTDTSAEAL
smiles,measurement,setting,value
Fc1ccc(C[C@@H]2CC[C@H](c3ccc(Cl)cc3)N(c3ccc(Cl)cc3)C2)cc1F (relative stereo),Ki,Cannabinoid receptor 1,> 1640 nM
same,Ki,Cannabinoid receptor 2 [1],> 1850 nM
"O=S(=O)(NCCC1CCC(c2ccc(Cl)cc2Cl)N(c2ccc(Cl)cc2)C1)C1CC1 (single isomer, unassigned; enantiomer 2)",Ki,Cannabinoid receptor 1,57 nM
same,Ki,Cannabinoid receptor 2 [1],> 2400 nM
O=C(NC[C@@H]1CC[C@@H](c2ccc(Cl)cc2Cl)N(c2ccc(Cl)cc2)C1)C1CC1,Ki,Cannabinoid receptor 1,112 nM
same,inhibition,Cannabinoid receptor 2 [2],25%
NC[C@@H]1CC[C@@H](c2ccc(Cl)cc2Cl)N(c2ccc(Cl)cc2)C1,Ki,Cannabinoid receptor 1,133 nM
same,Ki,Cannabinoid receptor 2 [1],> 1850 nM
O=S(=O)(NC[C@@H]1CC[C@@H](c2ccc(Cl)cc2Cl)N(c2ccc(Cl)cc2)C1)C1CC1,Ki,Cannabinoid receptor 1,158 nM
same,Ki,Cannabinoid receptor 2 [1],> 1850 nM
O=S(=O)(NC[C@@H]1CC[C@@H](c2ccc(Cl)cc2Cl)N(c2ccc(Cl)cc2)C1)c1cccc2ccccc12,Ki,Cannabinoid receptor 1,2.3 nM
same,inhibition,Cannabinoid receptor 2 [2],5%
CC(=O)NCC[C@@H]1CC[C@@H](c2ccc(Cl)cc2Cl)N(c2ccc(Cl)cc2)C1,Ki,Cannabinoid receptor 1,42 nM
same,Ki,Cannabinoid receptor 2 [1],> 2400 nM
Fc1ccc(C[C@H]2CC[C@H](c3ccc(Cl)cc3)N(c3ccc(Cl)cc3Cl)C2)cc1F (relative stereo),Ki,Cannabinoid receptor 1,467 nM
same,Ki,Cannabinoid receptor 2 [1],> 1850 nM
O=S(=O)(NC[C@@H]1CC[C@@H](c2ccc(Cl)cc2Cl)N(c2ccc(Cl)cc2)C1)c1cccnc1,Ki,Cannabinoid receptor 1,6 nM
same,Ki,Cannabinoid receptor 2 [1],> 1850 nM
NCC[C@@H]1CC[C@@H](c2ccc(Cl)cc2Cl)N(c2ccc(Cl)cc2)C1,Ki,Cannabinoid receptor 1,61 nM
same,Ki,Cannabinoid receptor 2 [1],> 2220 nM
O=S(=O)(NCC[C@@H]1CC[C@@H](c2ccc(Cl)cc2Cl)N(c2ccc(Cl)cc2)C1)C1CC1,Ki,Cannabinoid receptor 1,3.8 nM
same,Ki,Cannabinoid receptor 2 [1],> 2220 nM
Clc1ccc(N2C[C@H](CN3CCNCC3)CC[C@H]2c2ccc(Cl)cc2Cl)cc1,Ki,Cannabinoid receptor 1,554 nM
same,Ki,Cannabinoid receptor 2 [1],> 2000 nM
CC(C)(C)CCN1CCN(C[C@@H]2CC[C@@H](c3ccc(Cl)cc3Cl)N(c3ccc(Cl)cc3)C2)CC1,Ki,Cannabinoid receptor 1,57 nM
same,Ki,Cannabinoid receptor 2 [1],> 1500 nM
O=C(NCc1ccc(Cl)cc1)[C@@H]1CC[C@@H](c2ccc(Cl)cc2Cl)N(c2ccc(Cl)cc2)C1,Ki,Cannabinoid receptor 1,63 nM
same,Ki,Cannabinoid receptor 2 [1],> 1850 nM
CC(C)CNC(=O)[C@@H]1CC[C@@H](c2ccc(Cl)cc2Cl)N(c2ccc(Cl)cc2)C1,Ki,Cannabinoid receptor 1,33 nM
same,Ki,Cannabinoid receptor 2 [1],1580 nM
O=C1[C@@H](Cc2ccc(F)c(F)c2)CC[C@H](c2ccc(Cl)cc2)N1c1ccc(Cl)cc1 (relative stereo),Ki,Cannabinoid receptor 1,444 nM
same,Ki,Cannabinoid receptor 2 [1],574 nM
CC(C)CCNS(=O)(=O)[C@@H]1CC[C@@H](c2ccc(Cl)cc2Cl)N(c2ccc(Cl)cc2)C1,Ki,Cannabinoid receptor 1,9.1 nM
same,Ki,Cannabinoid receptor 2 [1],1380 nM
N#Cc1ccc(C(=O)NC[C@@H]2CC[C@@H](c3ccc(Cl)cc3Cl)N(c3ccc(Cl)cc3)C2)cc1,concentration at 24 h,[3],12 ng/g
same,concentration at 24 h,[4],28 ng/mL
same,Ki,Cannabinoid receptor 1,5 nM
same,Activity,Mus musculus [5],24%
same,Activity,Mus musculus [6],10%
same,Activity,Mus musculus [7],22%
same,Activity,Mus musculus [8],22%
same,Ki,Cannabinoid receptor 2 [1],1410 nM
CC(=O)N1CCN(C[C@@H]2CC[C@@H](c3ccc(Cl)cc3Cl)N(c3ccc(Cl)cc3)C2)CC1,Ki,Cannabinoid receptor 1,451 nM
same,Ki,Cannabinoid receptor 2 [1],> 1850 nM
O=S(=O)(NCCC1CCC(c2ccc(Cl)cc2Cl)N(c2ccc(Cl)cc2)C1)C1CC1 (stereo in doubt; 14f),concentration at 24 h,[3],66 ng/g
same,concentration at 24 h,[4],15 ng/mL
same,Ki,Cannabinoid receptor 1,3.4 nM
same,Activity,Mus musculus [5],38%
same,Activity,Mus musculus [6],37%
same,Activity,Mus musculus [7],37%
same,Activity,Mus musculus [8],39%
same,Ki,Cannabinoid receptor 2 [1],> 2400 nM
O=C1[C@H](Cc2ccc(F)c(F)c2)CC[C@H](c2ccc(Cl)cc2)N1c1ccc(Cl)cc1 (relative stereo),Ki,Cannabinoid receptor 1,714 nM
same,Ki,Cannabinoid receptor 2 [1],> 1780 nM
Fc1ccc(C[C@H]2CC[C@H](c3ccc(Cl)cc3)N(c3ccc(Cl)cc3)C2)cc1F (relative stereo),Ki,Cannabinoid receptor 1,72 nM
same,Ki,Cannabinoid receptor 2 [1],> 1770 nM
CC(C)(C)OC(=O)N1CCN(C[C@@H]2CC[C@@H](c3ccc(Cl)cc3Cl)N(c3ccc(Cl)cc3)C2)CC1,Ki,Cannabinoid receptor 1,8 nM
same,Ki,Cannabinoid receptor 2 [1],> 1850 nM
O=C(NC1CCC1)[C@@H]1CC[C@@H](c2ccc(Cl)cc2Cl)N(c2ccc(Cl)cc2)C1,Ki,Cannabinoid receptor 1,33 nM
same,Ki,Cannabinoid receptor 2 [1],1380 nM
N#Cc1ccc(S(=O)(=O)NCC[C@@H]2CC[C@@H](c3ccc(Cl)cc3Cl)N(c3ccc(Cl)cc3)C2)cc1,Ki,Cannabinoid receptor 1,4.2 nM
same,Ki,Cannabinoid receptor 2 [1],> 2220 nM
O=C1[C@@H](Cc2ccc(F)c(F)c2)CC[C@H](c2ccc(Cl)cc2Cl)N1c1ccc(Cl)cc1 (relative stereo),Ki,Cannabinoid receptor 1,109 nM
same,Ki,Cannabinoid receptor 2 [1],> 1680 nM
O=S(=O)(C1CC1)N1CCN(C[C@@H]2CC[C@@H](c3ccc(Cl)cc3Cl)N(c3ccc(Cl)cc3)C2)CC1,Ki,Cannabinoid receptor 1,44 nM
same,Ki,Cannabinoid receptor 2 [1],> 2220 nM
CCCS(=O)(=O)NC[C@@H]1CC[C@@H](c2ccc(Cl)cc2Cl)N(c2ccc(Cl)cc2)C1,Ki,Cannabinoid receptor 1,48 nM
same,inhibition,Cannabinoid receptor 2 [2],25%
O=S(=O)(C[C@@H]1CC[C@@H](c2ccc(Cl)cc2Cl)N(c2ccc(Cl)cc2)C1)NC1CCCCC1,Ki,Cannabinoid receptor 1,35 nM
same,Ki,Cannabinoid receptor 2 [1],1250 nM
Fc1ccc(C[C@H]2CC[C@H](c3ccc(Cl)cc3Cl)N(c3ccc(Cl)cc3)C2)cc1F (relative stereo),Ki,Cannabinoid receptor 1,15 nM
same,Ki,Cannabinoid receptor 2 [1],> 1850 nM
N#Cc1ccc(C(=O)NCC[C@@H]2CC[C@@H](c3ccc(Cl)cc3Cl)N(c3ccc(Cl)cc3)C2)cc1,Ki,Cannabinoid receptor 1,5.1 nM
same,Ki,Cannabinoid receptor 2 [1],> 2450 nM
CC(C)(C)CC(=O)N1CCN(C[C@@H]2CC[C@@H](c3ccc(Cl)cc3Cl)N(c3ccc(Cl)cc3)C2)CC1,concentration at 24 h,[4],1 ng/mL
same,Ki,Cannabinoid receptor 1,13 nM
same,Activity,Mus musculus [5],3%
same,Activity,Mus musculus [6],9%
same,Activity,Mus musculus [7],0%
same,Activity,Mus musculus [8],0%
same,Ki,Cannabinoid receptor 2 [1],> 2400 nM
O=C(NC1CCCCC1)[C@@H]1CC[C@@H](c2ccc(Cl)cc2Cl)N(c2ccc(Cl)cc2)C1,Ki,Cannabinoid receptor 1,18 nM
same,Ki,Cannabinoid receptor 2 [1],368 nM
CS(=O)(=O)N1CCN(C[C@@H]2CC[C@@H](c3ccc(Cl)cc3Cl)N(c3ccc(Cl)cc3)C2)CC1,Ki,Cannabinoid receptor 1,690 nM
same,Ki,Cannabinoid receptor 2 [1],> 1850 nM
O=S(=O)(NCC[C@@H]1CC[C@@H](c2ccc(Cl)cc2Cl)N(c2ccc(Cl)cc2)C1)c1cccnc1,Ki,Cannabinoid receptor 1,5.8 nM
same,Ki,Cannabinoid receptor 2 [1],> 2220 nM
